ChEMBL document CHEMBL1149862, “Guaiane sesquiterpene lactones and amino acid-sesquiterpene lactone conjugates from the aerial parts of Saussurea pulchella” (2008)
pEC50: −log10 of the molar value.

Experiments:
Type in all cases: functional
Settings in all cases: read-out: ED50 (the source's name)
[1] = test system: SK-MEL-2; experiment: Cytotoxicity against human SK-MEL-2 cells by SRB assay
Outline: (§1)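 Sulforhodamine B (SRB) bioassay on cultured human cancer lines: A549 (non-small cell lung carcinoma), SK-OV-3 (ovary malignant ascites), SK-MEL-2 (skin melanoma) and HCT (colon adenocarcinoma). Cytotoxicity is reported as ED₅₀ in µM.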

[2] = test system: A549; experiment: Cytotoxicity against human A549 cells by SRB assay; outline: as §1
[3] = test system: HCT-15; experiment: Cytotoxicity against human HCT15 cells by SRB assay; outline: as §1
[4] = test system: SK-OV-3; experiment: Cytotoxicity against human SKOV3 cells by SRB assay; outline: as §1

Structure (SMILES) | pEC50 [1] | pEC50 [2] | pEC50 [3] | pEC50 [4]
C=C(CO)C(=O)O[C@H]1CC(=C)[C@@H]2C[C@H](O)C(=C)[C@@H]2[C@H]2OC(=O)C(=C)[C@@H]21 [CYNAROPICRIN] | 5.39 | 4.61 | 4.92 | 5.13
C=C1[C@@H]2[C@H]3OC(=O)[C@@H](CN[C@H](C(=O)O)C(C)C)[C@@H]3[C@@H](O)CC(=C)[C@@H]2C[C@@H]1O [PULCHELLAMINE E] | < 4.52 | < 4.52 | < 4.52 | < 4.52
C=C1[C@@H]2[C@H]3OC(=O)[C@@H](CN4CCC[C@H]4C(=O)O)[C@@H]3[C@@H](OC(=O)C(C)(O)CO)CC(=C)[C@@H]2C[C@@H]1O (stereo not given in full) [PULCHELLAMINE C] | 5.24 | 4.56 | 4.74 | 4.93
C=C1[C@@H]2[C@H]3OC(=O)[C@H](C)[C@@H]3[C@@H](O[C@@H]3O[C@H](CO)[C@@H](O)[C@H](O)[C@H]3O)CC(=C)[C@@H]2C[C@@H]1O | < 4.52 | < 4.52 | < 4.52 | < 4.52
C=C1[C@@H]2[C@H]3OC(=O)[C@@H](CN[C@@H](Cc4ccccc4)C(=O)O)[C@@H]3[C@@H](O)CC(=C)[C@@H]2C[C@@H]1O [PULCHELLAMINES D] | < 4.52 | < 4.52 | < 4.52 | < 4.52
C=C1[C@@H]2[C@H]3OC(=O)[C@@H](CNCCCC(=O)O)[C@@H]3[C@@H](O)CC(=C)[C@@H]2C[C@@H]1O [PULCHELLAMINE B] | < 4.52 | < 4.52 | < 4.52 | < 4.52
C=C1[C@@H]2[C@H]3OC(=O)[C@@H](CN[C@H](C(=O)O)[C@H](C)CC)[C@@H]3[C@@H](O)CC(=C)[C@@H]2C[C@@H]1O [PULCHELLAMINE G] | < 4.52 | < 4.52 | < 4.52 | < 4.52
C=C1C(=O)O[C@@H]2[C@H]3C(=C)[C@@H](O)C[C@H]3C(=C)C[C@H](OC(=O)CC(C)(C)O)[C@@H]12 | 5.17 | < 4.52 | 4.85 | 4.91
C=C1C(=O)O[C@@H]2[C@H]3C(=C)[C@@H](O)C[C@H]3C(=C)C[C@H](O)[C@@H]12 [DESACYLCYNAROPICRIN] | 5.01 | 4.59 | 4.95 | 4.95
C=C1C(=O)O[C@@H]2[C@H]3C(=C)[C@H](O)C[C@H]3C(=C)C[C@H](OC(=O)C(C)(O)CO)[C@@H]12 (stereo not given in full) | 4.98 | < 4.52 | 4.54 | 4.74
COc1cccc2c1C(=O)c1c(O)c3c(c(O)c1C2=O)C[C@@](O)(C(=O)CO)C[C@@H]3O[C@H]1C[C@H](N)[C@H](O)[C@H](C)O1 [DOXORUBICIN] | 6.93 | 8.15 | 6.79 | 7.25
C=C1[C@@H]2[C@H]3OC(=O)[C@@H](CN[C@@H](CC(N)=O)C(=O)O)[C@@H]3[C@@H](O)CC(=C)[C@@H]2C[C@@H]1O [PULCHELLAMINE A] | < 4.52 | < 4.52 | < 4.52 | < 4.52
C=C1[C@@H]2[C@H]3OC(=O)[C@@H](CN[C@@H](Cc4c[nH]c5ccccc45)C(=O)O)[C@@H]3[C@@H](O)CC(=C)[C@@H]2C[C@@H]1O [PULCHELLAMINE F] | 4.73 | < 4.52 | < 4.52 | 4.62
C=C1[C@@H]2[C@H]3OC(=O)[C@H](C)[C@@H]3[C@@H](O)CC(=C)[C@@H]2C[C@@H]1O | < 4.52 | < 4.52 | < 4.52 | < 4.52
C=C1[C@@H]2[C@H]3OC(=O)[C@H](C)[C@@H]3[C@@H](OC(=O)C(C)(O)CO)CC(=C)[C@@H]2C[C@@H]1O (stereo not given in full) | < 4.52 | < 4.52 | < 4.52 | < 4.52
